Experimental data reported in ChEMBL document CHEMBL1123124, “New antihistaminic N-heterocyclic 4-piperidinamines. 2. Synthesis and antihistaminic activity of 1-[(4-fluorophenyl)methyl]-N-(4-piperidinyl)-1H-benzimidazol-2-a mines” (1985).

Assays:
Rattus norvegicus [1] = assay: In vivo antihistaminic activity using compound 48/80 induced lethality test after 1 hr of subcutaneous administration in rat; format: functional; conditions: sc
Summary of the method: (§1)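 Protection was survival for 4 h after challenge. ED50 with confidence limits was calculated by Finney from five rats per dose and at least three doses of a geometric series (0.0025–40 mg/kg). Estimated ED50 used at least two rats per dose.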

Rattus norvegicus [2] = assay: In vivo antihistaminic activity using compound 48/80 induced lethality test in rat after 2 hr of oral administration; format: functional; summary of the method: as §1

| SMILES | ED50 (Rattus norvegicus [1]) [mg/kg] | ED50 (Rattus norvegicus [2]) [mg/kg] |
| --- | --- | --- |
| CC(Cc1ccccc1)N1CCC(Nc2nc3ccccc3n2Cc2ccc(F)cc2)CC1 (stereo not given) | 2.5 |  |
| Nc1ccc(CCN2CCC(Nc3nc4ccccc4n3Cc3ccc(F)cc3)CC2)cc1 | 0.31 | 0.63 |
| CCNC(=O)COc1ccc(CCN2CCC(Nc3nc4ccccc4n3Cc3ccc(F)cc3)CC2)cc1 | 1.25 | 2.5 |
| O=C(OCCN1CCC(Nc2nc3ccccc3n2Cc2ccc(F)cc2)CC1)N1CCOCC1 | 0.31 | 2.5 |
| COc1cccc(CCN2CCC(Nc3nc4ccccc4n3Cc3ccc(F)cc3)CC2)c1.Cl | 0.31 | 0.31 |
| OC(COc1ccccc1)CN1CCC(Nc2nc3ccccc3n2Cc2ccc(F)cc2)CC1 (stereo not given) | 0.63 | 1.25 |
| Fc1ccc(Cn2c(NC3CCN(CCC=C4c5ccccc5CCc5ccccc54)CC3)nc3ccccc32)cc1 | > 2.5 |  |
| Fc1ccc(Cn2c(NC3CCN(CCCCOc4ccccc4)CC3)nc3ccccc32)cc1 | 0.63 | 0.63 |
| COc1ccc(OC)c(CCN2CCC(Nc3nc4ccccc4n3Cc3ccc(F)cc3)CC2)c1 | 0.63 | 0.63 |
| Fc1ccc(Cn2c(NC3CCN(CCc4cccs4)CC3)nc3ccccc32)cc1 | 0.16 | 0.63 |
| Cl.N#CC1(c2ccccc2)CCC(N2CCC(Nc3nc4ccccc4n3Cc3ccc(F)cc3)CC2)CC1 (stereo not given) | > 2.5 |  |
| Cl.Oc1cccc(CCN2CCC(Nc3nc4ccccc4n3Cc3ccc(F)cc3)CC2)c1 | 0.16 | 0.31 |
| Fc1ccc(Cn2c(NC3CCN(CCN(Cc4ccccc4)Cc4ccccc4)CC3)nc3ccccc32)cc1 | > 2.5 |  |
| Fc1ccc(Cn2c(NC3CCN(CCCOc4ccccc4)CC3)nc3ccccc32)cc1 | 1.25 | 0.31 |
| Fc1ccc(Cn2c(NC3CCN(CCc4ccncc4)CC3)nc3ccccc32)cc1 | 0.31 | 1.25 |
| Fc1ccc(Cn2c(NC3CCN(CCc4cccc5ccccc45)CC3)nc3ccccc32)cc1 | 1.25 | 0.63 |
| COc1ccc(OCCCN2CCC(Nc3nc4ccccc4n3Cc3ccc(F)cc3)CC2)cc1 | 0.31 | 0.31 |
| Br.Br.Fc1ccc(Cn2c(NC3CCNCC3)nc3ccccc32)cc1 | 0.056 | 1.02 |
| COc1ccc(OCC(O)CN2CCC(Nc3nc4ccccc4n3Cc3ccc(F)cc3)CC2)cc1 (stereo not given) | 1.25 | 2.5 |
| COc1cc(CCN2CCC(Nc3nc4ccccc4n3Cc3ccc(F)cc3)CC2)cc(OC)c1OC.Cl | 1.25 | 0.63 |

| SMILES | ED50 (Rattus norvegicus [1]) [mg/kg] | ED50 (Rattus norvegicus [2]) [mg/kg] |
| --- | --- | --- |
| Fc1ccc(Cn2c(NC3CCN(CCc4ccccc4)CC3)nc3cc(Cl)ccc32)cc1 | > 2.5 |  |
| Cc1ccc2nc(NC3CCN(CCc4ccccc4)CC3)n(Cc3ccc(F)cc3)c2c1 | > 2.5 |  |
| Cc1cc(CCN2CCC(Nc3nc4ccccc4n3Cc3ccc(F)cc3)CC2)ccc1O.Cl | 0.08 | 0.16 |
| Cl.N#CCOc1ccc(CCN2CCC(Nc3nc4ccccc4n3Cc3ccc(F)cc3)CC2)cc1 | 0.63 | 0.08 |
| Fc1ccc(Cn2c(NC3CCN(CCc4ccccn4)CC3)nc3ccccc32)cc1 | 0.16 | 0.63 |
| OC(CN1CCC(Nc2nc3ccccc3n2Cc2ccc(F)cc2)CC1)c1ccccc1 (stereo not given) | 0.63 | > 2.5 |
| COc1ccccc1OCC(O)CN1CCC(Nc2nc3ccccc3n2Cc2ccc(F)cc2)CC1 (stereo not given) | 1.25 | 0.63 |
| Oc1nc2ccccc2n1CCCN1CCC(Nc2nc3ccccc3n2Cc2ccc(F)cc2)CC1 | 0.31 | 1.25 |
| CS(=O)(=O)c1ccc(CCN2CCC(Nc3nc4ccccc4n3Cc3ccc(F)cc3)CC2)cc1 | 1.25 | > 2.5 |
| CCCCNC(=O)Oc1ccc(CCN2CCC(Nc3nc4ccccc4n3Cc3ccc(F)cc3)CC2)cc1 | 2.5 |  |
| COc1ccc(C(=O)N(CCN2CCC(Nc3nc4ccccc4n3Cc3ccc(F)cc3)CC2)C(=O)c2ccc(OC)cc2)cc1.Cl | > 2.5 |  |
| CC(CN1CCC(Nc2nc3ccccc3n2Cc2ccc(F)cc2)CC1)c1ccccc1 (stereo not given) | 0.63 | 2.5 |
| COc1ccc(CCN2CCC(Nc3nc4ccccc4n3Cc3ccc(F)cc3)CC2)c(OC)c1.Cl | 0.31 | 0.31 |
| CCOC(=O)COc1ccc(CCN2CCC(Nc3nc4ccccc4n3Cc3ccc(F)cc3)CC2)cc1 | 0.16 | > 2.5 |
| COc1ccccc1CCN1CCC(Nc2nc3ccccc3n2Cc2ccc(F)cc2)CC1 | 1.25 | 0.63 |
| Cl.Fc1ccc(CCN2CCC(Nc3nc4ccccc4n3Cc3ccc(F)cc3)CC2)cc1 | 0.31 | > 2.5 |
| Cl.Fc1ccc(Cn2c(NC3CCN(CCc4ccccc4)CC3)nc3ccccc32)cc1 | 0.31 | 0.63 |
| Cc1cc(CCN2CCC(Nc3nc4ccccc4n3Cc3ccc(F)cc3)CC2)ccc1OCc1ccccc1 | > 2.5 |  |
| O=C(OCc1ccccc1)Oc1ccc(CCN2CCC(Nc3nc4ccccc4n3Cc3ccc(F)cc3)CC2)cc1 | 0.31 | 0.16 |
| COc1ccc(SCCCN2CCC(Nc3nc4ccccc4n3Cc3ccc(F)cc3)CC2)cc1 | 2.5 |  |

| SMILES | ED50 (Rattus norvegicus [1]) [mg/kg] | ED50 (Rattus norvegicus [2]) [mg/kg] |
| --- | --- | --- |
| CCOc1ccc(CCN2CCC(Nc3nc4ccccc4n3Cc3ccc(F)cc3)CC2)cc1 | 1.25 | 0.16 |
| CC(c1ccccc1)N1CCC(Nc2nc3ccccc3n2Cc2ccc(F)cc2)CC1 (stereo not given) | 0.31 | 2.5 |
| CSc1ccc(CCN2CCC(Nc3nc4ccccc4n3Cc3ccc(F)cc3)CC2)cc1 | 0.63 | 1.25 |
| COc1ccc(S(=O)(=O)CCCN2CCC(Nc3nc4ccccc4n3Cc3ccc(F)cc3)CC2)cc1 | 0.31 | 2.5 |
| Fc1ccc(Cn2c(NC3CCN(C/C=C/c4ccccc4)CC3)nc3ccccc32)cc1 | 1.25 | > 2.5 |
| Fc1ccc(Cn2c(NC3CCN(CCc4ccc(OCc5ccccc5)cc4)CC3)nc3ccccc32)cc1 | 2.5 |  |
| CNC(=O)NCCN1CCC(Nc2nc3ccccc3n2Cc2ccc(F)cc2)CC1 | 0.02 | > 2.5 |
| Fc1ccc(Cn2c(NC3CCN(CCCNc4ccccc4)CC3)nc3ccccc32)cc1 | 0.63 | 2.5 |
| CN(C)CCN1CCC(Nc2nc3ccccc3n2Cc2ccc(F)cc2)CC1 | 0.63 |  |
| CCCCOc1ccccc1OCC(O)CN1CCC(Nc2nc3ccccc3n2Cc2ccc(F)cc2)CC1 (stereo not given) | 2.5 |  |
| Cl.Fc1ccc(Cn2c(NC3CCN(CCN4CCOCC4)CC3)nc3ccccc32)cc1 | 0.31 | 2.5 |
| CNC(=O)Oc1ccc(CCN2CCC(Nc3nc4ccccc4n3Cc3ccc(F)cc3)CC2)cc1 | 1.25 | 2.5 |
| N#CCN1CCC(Nc2nc3ccccc3n2Cc2ccc(F)cc2)CC1 | 0.16 | 2.5 |
| COc1cccc(OC)c1OCC(O)CN1CCC(Nc2nc3ccccc3n2Cc2ccc(F)cc2)CC1 (stereo not given) | 0.63 | 1.25 |
| CC(=O)c1ccc(OCC(O)CN2CCC(Nc3nc4ccccc4n3Cc3ccc(F)cc3)CC2)cc1 (stereo not given) | 0.63 | 1.25 |
| Cl.Cn1nnn(CCN2CCC(Nc3nc4ccccc4n3Cc3ccc(F)cc3)CC2)c1=O | 0.31 | > 2.5 |
| Fc1ccc(Cn2c(NC3CCN(CCNCc4ccccc4)CC3)nc3ccccc32)cc1 | 1.25 | > 2.5 |
| CCn1nnn(CCN2CCC(Nc3nc4ccccc4n3Cc3ccc(F)cc3)CC2)c1=O | 0.16 | > 2.5 |
| COC(=O)COc1ccc(CCN2CCC(Nc3nc4ccccc4n3Cc3ccc(F)cc3)CC2)cc1 | 2.5 |  |
| C=CCOc1ccc(CCN2CCC(Nc3nc4ccccc4n3Cc3ccc(F)cc3)CC2)cc1.Cl | 2.5 |  |
